Marks after values point to notes of the source that are not given here.
Tests used:
[1] = tested on: myeloperoxidase (MPO); assay: TNBS-induced experimental colitis: colonic MPO activity; assay type: in vivo, Wistar rats; settings: TNBS colitis rats, day 11, oral treatment day 6 to 10
How it was run: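 Colon dissected on day 11 from TNBS-colitic male Wistar rats (intrarectal TNBS 100 mg/kg in 50% ethanol on day 3; oral dosing in 1% sodium CMC days 6-10; n = 6). MPO assayed by a published method, one unit degrading […] hydrogen peroxide at 25 °C. Reported as […]; one-way ANOVA with Dunnett's test.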

[2] = tested on: TNBS-induced colitis; assay: TNBS-induced experimental colitis: clinical activity score rate; assay type: in vivo, Wistar rats; settings: for Clinical activity score rate, 6 d: day 6, oral treatment day 6 to 10; for Clinical activity score rate, 6 d / Clinical activity score rate, 7 d / Clinical activity score rate, 8 d / Clinical activity score rate, 9 d / Clinical activity score rate, 10 d / Clinical activity score rate, 11 d: score 0-4; for Clinical activity score rate, 7 d: day 7, oral treatment day 6 to 10; for Clinical activity score rate, 8 d: day 8, oral treatment day 6 to 10; for Clinical activity score rate, 9 d: day 9, oral treatment day 6 to 10; for Clinical activity score rate, 10 d: day 10, oral treatment day 6 to 10; for Clinical activity score rate, 11 d: day 11, after oral treatment day 6 to 10
How it was run: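 Male Wistar rats (200-230 g, n = 6/group), starved 48 h, given intrarectal TNBS 100 mg/kg in 50% v/v ethanol (0.25 mL) on day 3. Oral dosing days 6-10 as 1% sodium CMC suspension, equimolar to parent acid. Weight loss, stool consistency and rectal bleeding each scored 0-4 daily and averaged per group. Two-way ANOVA with Bonferroni versus disease control.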

[3] = Aqueous solubility in distilled water; assay type: physicochemical; settings: 25 ± 1 °C
[4] = In vivo pharmacokinetics in plasma after oral administration; design: species or system Wistar rats; settings: rat
How it was run: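 Male Wistar rats (200-250 g, n = 6) housed in metabolic cages, fasted 24 h, water ad libitum. Single oral dose of prodrug (377.5 mg) or parent acid (270 mg) suspended in sodium CMC in saline (1 mL). Retro-orbital blood taken at 0 min, every 15 min for 1 h, bi-hourly to 12 h, and at 24 h, into EDTA tubes. Plasma quantified by HPLC against 80% human plasma calibration.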

[5] = Partition coefficient, n-octanol/water, shake flask method; assay type: physicochemical
[6] = released from SLZ in the colon; cited from earlier work
[7] = tested on: chronic UC; settings: chronic UC patients ref 24; cited from earlier work

Compound	Colonic MPO activity [1] [mU/100 mg tissue]	Clinical activity score rate, 6 d [2]	Clinical activity score rate, 7 d [2]	Clinical activity score rate, 8 d [2]	Clinical activity score rate, 9 d [2]	Clinical activity score rate, 10 d [2]	Clinical activity score rate, 11 d [2]	Minimized clinical activity score rate ([2]; oral treatment day 6 to 10) [%]	Aq. Solubility [3]	Time of disappearance of BBA from blood [4] [h]	Time of first appearance of BBA in blood [4] [min]	Time of maximum BBA in blood [4] [min]	log Poct [5]	Fraction entering circulation by absorption from large intestine [6] [%]	Remission rate [7] [%]
C[C@H]1[C@H](C)CC[C@]2(C)CC[C@]3(C)C(=CC[C@@H]4[C@@]5(C)CC[C@@H](O)[C@](C)(C(=O)O)[C@@H]5CC[C@]43C)[C@H]12 [BBA, β-boswellic acid]	60.71	2.77 ± 1.34	3.00 ± 1.00	2.33 ± 0.57	1.99 ± 0.66	1.33 ± 1.15	0.99 ± 1.10 ^e	79	practically insoluble	24	30	240	9.3	–	–
N[C@@H](Cc1c[nH]cn1)C(=O)O [H, L-histidine]	–	2.33 ± 0.67	2.55 ± 0.50	2.88 ± 0.83	2.77 ± 0.69	2.60 ± 0.82	2.00 ± 1.00^NS	–	–	–	–	–	–	–	–
N[C@H](Cc1ccccc1)C(=O)O [P, D-phenylalanine]	–	2.22 ± 0.83	2.55 ± 0.50	3.16 ± 1.04	3.33 ± 1.15	2.66 ± 1.44	2.27 ± 1.13^NS	–	–	–	–	–	–	–	–
Nc1ccc(O)c(C(=O)O)c1 [Prodrug 5-ASA, 5-aminosalicylate]	–	–	–	–	–	–	–	–	–	–	–	–	–	30	–
O=C(O)c1cc(/N=N/c2ccc(S(=O)(=O)Nc3ccccn3)cc2)ccc1O [SLZ, Sulfasalazine]	36.21	2.88 ± 0.83	2.44 ± 0.50	1.61 ± 1.13	1.11 ± 1.01	0.72 ± 0.75	0.38 ± 0.60 ^e	–	–	–	–	–	–	–	75
N[C@@H](Cc1c[nH]c2ccccc12)C(=O)O [T, L-tryptophan]	–	2.44 ± 0.69	2.60 ± 0.58	2.94 ± 0.82	2.66 ± 0.66	2.16 ± 1.08	1.88 ± 1.17 ^a	–	–	–	–	–	–	–	–
N[C@@H](Cc1ccc(O)cc1)C(=O)O [TY, L-tyrosine]	–	2.11 ± 0.84	2.55 ± 0.50	3.22 ± 1.07	3.33 ± 1.15	2.72 ± 1.49	2.33 ± 1.45^NS	–	–	–	–	–	–	–	–
